{"source": "ChEMBL document CHEMBL4014335", "about": "“Activation of Phenyl 4-(2-Oxo-3-alkylimidazolidin-1-yl)benzenesulfonates Prodrugs by CYP1A1 as New Antimitotics Targeting Breast Cancer Cells” (J Med Chem, 2017)", "key": {"Homo sapiens [1]": {"species": "Homo sapiens", "assay": "Destabilization of microtubule network in human MDA-MB-468 cells at 8 nM after 24 hrs by fluorescence microscopic analysis", "assay_type": "cell-based"}, "MDA-MB-468 [2]": {"test_system": "MDA-MB-468", "assay": "Cell cycle arrest in human MDA-MB-468 cells assessed as accumulation at subG1 phase at 8 nM after 24 hrs by DAPI-staining based FACS analysis (reference value: 0.2%)", "assay_type": "functional"}, "MDA-MB-468 [3]": {"test_system": "MDA-MB-468", "assay": "Cell cycle arrest in human MDA-MB-468 cells assessed as accumulation at S phase at 8 nM after 24 hrs by DAPI-staining based FACS analysis (reference value: 17%)", "assay_type": "functional"}, "MDA-MB-468 [4]": {"test_system": "MDA-MB-468", "assay": "Cytotoxicity against human MDA-MB-468 cells after 72 hrs in presence of CYP1A1 inhibitor quercetin by SRB assay", "assay_type": "functional, cell-based", "outline": "(§1)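 MDA-MB-468 cells (5.0 x 10^3/well) seeded and incubated 24 h. Drug freshly dissolved in DMSO, given at 0.75 to 1.0 x 10^5 nM, together with subtoxic CYP inhibitor, for 72 h. Cells fixed with cold 10% TCA and stained with 0.1% sulforhodamine B. Bound dye taken up in 10 mM Tris, absorbance read at 530-565 nm. At least two experiments, triplicate cultures.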"}, "MDA-MB-468 [5]": {"test_system": "MDA-MB-468", "assay": "Cytotoxicity against human MDA-MB-468 cells after 72 hrs in presence of CYP inhibitor curcumin by SRB assay", "assay_type": "functional, cell-based", "outline": "(§2)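 MDA-MB-468 cells co-incubated for 72 h with drug plus a subtoxic concentration of a CYP inhibitor. Viability read by SRB assay: TCA fixation, sulforhodamine B staining, absorbance at 530-565 nm.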"}, "MDA-MB-468 [6]": {"test_system": "MDA-MB-468", "assay": "Cell cycle arrest in human MDA-MB-468 cells assessed as accumulation at G2/M phase at 50 nM after 24 hrs by DAPI-staining based FACS analysis (reference value: 19.5%)", "assay_type": "functional"}, "MDA-MB-231 [7]": {"test_system": "MDA-MB-231", "assay": "Cell cycle arrest in human MDA-MB-231 cells assessed as accumulation at S phase at 50 nM after 24 hrs by DAPI-staining based FACS analysis (reference value: 9.7%)", "assay_type": "functional"}, "Cytochrome P450 1A2": {"target": "T1, Cytochrome P450 1A2 (Homo sapiens, UniProt P05177)", "T1 sequence (P05177 whole entry)": "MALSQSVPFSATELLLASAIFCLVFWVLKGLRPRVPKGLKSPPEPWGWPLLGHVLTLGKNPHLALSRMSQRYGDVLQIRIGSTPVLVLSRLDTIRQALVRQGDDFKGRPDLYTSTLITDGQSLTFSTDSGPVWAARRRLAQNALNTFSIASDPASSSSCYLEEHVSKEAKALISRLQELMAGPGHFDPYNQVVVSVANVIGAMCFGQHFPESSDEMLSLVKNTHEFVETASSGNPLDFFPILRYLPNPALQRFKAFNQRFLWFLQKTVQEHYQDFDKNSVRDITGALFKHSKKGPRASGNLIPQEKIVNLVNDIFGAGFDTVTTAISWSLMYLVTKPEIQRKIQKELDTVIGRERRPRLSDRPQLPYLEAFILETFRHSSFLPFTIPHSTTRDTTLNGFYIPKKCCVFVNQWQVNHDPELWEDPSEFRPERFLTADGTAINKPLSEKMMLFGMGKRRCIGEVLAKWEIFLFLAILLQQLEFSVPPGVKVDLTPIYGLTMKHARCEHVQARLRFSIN", "assay": "Prodrug activation assessed as human supersomes CYP1A2-mediated 3,4,5-trimethoxyphenyl 4-(2-oxoimidazolidin-1-yl)benzenesulfonate formation after 4 hrs by HPLC-MS analysis", "assay_type": "ADME", "conditions": "recombinant enzyme"}, "[8]": {"assay": "Selectivity ratio of IC50 for human HT-29 cells to IC50 for human MCF7 cells", "assay_type": "functional", "outline": "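Ratio is IC50 in reference line over IC50 in sensitive line. […] Cells in DMEM with 5% calf serum at 37 °C. At least two experiments, triplicate cultures; assay accepted when relative SD < 10%.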"}, "MDA-MB-468 [9]": {"test_system": "MDA-MB-468", "assay": "Cytotoxicity against human MDA-MB-468 cells after 72 hrs in presence of CYP1A1 inhibitor resveratrol by SRB assay", "assay_type": "functional, cell-based", "outline": "as §1"}, "MDA-MB-468 [10]": {"test_system": "MDA-MB-468", "assay": "Cell cycle arrest in human MDA-MB-468 cells assessed as accumulation at S phase at 50 nM after 24 hrs by DAPI-staining based FACS analysis (reference value: 17%)", "assay_type": "functional"}, "Chorioallantoic membrane": {"test_system": "Chorioallantoic membrane", "assay": "Toxicity in chicken chorioallantoic membrane implanted with CYP1A1 transfected human HT1080 cells at 1 ug/egg, iv administered on day 11 post implantation measured on day 17", "assay_type": "organism-based, Gallus gallus", "conditions": "in vivo", "outline": "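Fertilized chicken eggs bearing CYP1A1-transfected HT-1080 tumors on the CAM. On day 11, drug (40 mM DMSO stock) diluted in cremophor/EtOH/PBS 6.25/6.25/87.5, final DMSO < 0.5%. Given iv in 100 µL to 10–12 eggs per group. Embryos killed on day 17, tumor wet weight recorded, deaths and toxicity signs scored. Two independent experiments, 20–24 eggs in total.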"}, "MCF7": {"test_system": "MCF7", "assay": "Cell cycle arrest in human MCF7 cells assessed as accumulation at G0/G1 phase at 50 nM after 24 hrs by DAPI-staining based FACS analysis (reference value: 65.5%)", "assay_type": "functional"}, "MDA-MB-468 [11]": {"test_system": "MDA-MB-468", "assay": "Cytotoxicity against human MDA-MB-468 cells after 72 hrs in presence of CYP inhibitor pentachlorophenol by SRB assay", "assay_type": "functional, cell-based", "outline": "as §2"}, "Cytochrome P450 1A1": {"target": "T2, Cytochrome P450 1A1 (Homo sapiens, UniProt P04798)", "T2 sequence (P04798 whole entry)": "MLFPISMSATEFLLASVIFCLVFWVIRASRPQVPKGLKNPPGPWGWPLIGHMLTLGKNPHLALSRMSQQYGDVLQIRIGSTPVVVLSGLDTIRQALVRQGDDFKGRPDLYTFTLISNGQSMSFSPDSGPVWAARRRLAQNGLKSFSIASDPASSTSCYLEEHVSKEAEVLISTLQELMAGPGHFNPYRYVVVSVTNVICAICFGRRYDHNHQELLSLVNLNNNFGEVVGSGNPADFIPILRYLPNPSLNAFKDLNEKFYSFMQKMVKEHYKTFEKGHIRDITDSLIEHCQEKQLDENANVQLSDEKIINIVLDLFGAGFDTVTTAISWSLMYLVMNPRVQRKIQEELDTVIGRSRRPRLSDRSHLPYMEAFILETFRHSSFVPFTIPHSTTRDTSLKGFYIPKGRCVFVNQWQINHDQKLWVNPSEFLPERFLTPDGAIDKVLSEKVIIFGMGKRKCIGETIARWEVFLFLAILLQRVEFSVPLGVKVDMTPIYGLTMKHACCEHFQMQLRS", "assay": "Prodrug activation assessed as time required for human supersomes CYP1A1-mediated 3,4,5-trimethoxyphenyl 4-(2-oxoimidazolidin-1-yl)benzenesulfonate formation after 4 hrs by HPLC-MS analysis", "assay_type": "ADME", "conditions": "recombinant enzyme"}, "Homo sapiens [12]": {"species": "Homo sapiens", "assay": "Destabilization of microtubule network in human MDA-MB-468 cells at 50 nM after 24 hrs by fluorescence microscopic analysis", "assay_type": "cell-based"}, "MDA-MB-231 [13]": {"test_system": "MDA-MB-231", "assay": "Cell cycle arrest in human MDA-MB-231 cells assessed as accumulation at G0/G1 phase at 50 nM after 24 hrs by DAPI-staining based FACS analysis (reference value: 70.7%)", "assay_type": "functional"}, "MDA-MB-468 [14]": {"test_system": "MDA-MB-468", "assay": "Cell cycle arrest in human MDA-MB-468 cells assessed as accumulation at G0/G1 phase at 50 nM after 24 hrs by DAPI-staining based FACS analysis (reference value: 63.3%)", "assay_type": "functional"}, "MDA-MB-231 [15]": {"test_system": "MDA-MB-231", "assay": "Cell cycle arrest in human MDA-MB-231 cells assessed as accumulation at subG1 phase at 50 nM after 24 hrs by DAPI-staining based FACS analysis (reference value: 4.1%)", "assay_type": "functional"}}, "note": "The source made the active and inactive calls. No cut-off for these calls is given here.", "data": [{"smiles": "COc1cc(OS(=O)(=O)c2ccc(N3CCNC3=O)cc2)cc(OC)c1OC", "values": [{"measurement": "Activity", "setting": "Homo sapiens [1]", "value": "Active"}, {"measurement": "Activity", "setting": "MDA-MB-468 [2]", "value": 1.7, "unit": "%"}, {"measurement": "Activity", "setting": "MDA-MB-468 [3]", "value": 13.3, "unit": "%"}]}, {"smiles": "CCCCN1CCN(c2ccc(S(=O)(=O)Oc3cc(OC)c(OC)c(OC)c3)cc2)C1=O", "values": [{"measurement": "Activity", "setting": "MDA-MB-468 [4]", "value": "inactive"}, {"measurement": "Activity", "setting": "MDA-MB-468 [5]", "value": "Active"}, {"measurement": "Activity", "setting": "MDA-MB-468 [6]", "value": 70.5, "unit": "%"}, {"measurement": "Activity", "setting": "MDA-MB-231 [7]", "value": 9.2, "unit": "%"}, {"measurement": "Drug metabolism", "setting": "Cytochrome P450 1A2", "value": "Metabolite_Notdetected"}, {"measurement": "Ratio IC50", "setting": "[8]", "value": 360}, {"measurement": "Activity", "setting": "MDA-MB-468 [9]", "value": "inactive"}, {"measurement": "Activity", "setting": "MDA-MB-468 [10]", "value": 15, "unit": "%"}, {"measurement": "Activity", "setting": "Chorioallantoic membrane", "value": "Non-Toxic"}, {"measurement": "Activity", "setting": "MCF7", "value": 3.7, "unit": "%"}, {"measurement": "Activity", "setting": "MDA-MB-468 [11]", "value": "Active"}, {"measurement": "Time", "setting": "Cytochrome P450 1A1", "value": 30, "unit": "min"}, {"measurement": "Activity", "setting": "Homo sapiens [12]", "value": "Active"}, {"measurement": "Activity", "setting": "MDA-MB-231 [13]", "value": 73, "unit": "%"}, {"measurement": "Activity", "setting": "MDA-MB-468 [14]", "value": 13.2, "unit": "%"}, {"measurement": "Activity", "setting": "MDA-MB-231 [15]", "value": 2.1, "unit": "%"}]}]}
